Consider 4 compounds from ChEMBL document CHEMBL1121657, “Effects of 1-arylpyrroles and naphthoflavones upon cytochrome P-450 dependent monooxygenase activities” (J Med Chem, 1981).

Structures are written as SMILES.

Test [1] is filed under the species Rattus norvegicus. Nature of the test: Compound was evaluated for alpha -rate constant, in liver microsomes from beta-naphthoflavone-exposed rats. The settings on record: Microsome. A digest of the protocol: (§1)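 Rats (male Sprague-Dawley, 75-125 g) dosed ip with 3MC or βNF, 50 mg/kg in corn oil, on 3 successive days; liver microsomes isolated day 4. 7-Ethoxycoumarin deethylation (2.5-300 μM substrate) measured with inhibitor present; KM and Vmax by Eisenthal–Cornish-Bowden direct linear method. Ki from x-intercept of least-squares KM/Vmax vs [I]; αKi from x-intercept of 1/Vmax vs [I].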
On the technique in general: Liver microsomes are vesicles of endoplasmic reticulum, rich in cytochrome P450 enzymes.

The species named for test [2] is Rattus norvegicus. Nature of the test: Compound was evaluated for alpha -rate constant, in liver microsomes from 3-methylcholanthrene-exposed rats. The settings on record: Microsome. Put shortly:
as §1

For test [3], the species on record is Rattus norvegicus. As to the kind of experiment: Michaelis-Menten constant for 7-ethoxycoumarin deethylation in rat liver microsomes exposed to beta-naphthoflavone at 50 uM. The settings on record: Microsome. A digest of the protocol: (§2)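 Liver microsomes from young male Sprague-Dawley rats (75-125 g) given the inducer ip in corn oil at 50 mg/kg on 3 successive days, microsomes isolated on day 4. 7-Ethoxycoumarin (2.5 to 300 μM final) in 0.1 M Tris-HCl pH 7.4 with NADPH-regenerating system. Reaction started with microsomal protein (0.375-0.56 mg), run 4 min at 37 °C, stopped with TCA. 7-Hydroxycoumarin read fluorometrically at pH 10.3. Inhibitor added from methanol stock, ≥4 assays per condition. KM/Vmax obtained by the Eisenthal–Cornish-Bowden direct linear method with 95% distribution-free confidence limits.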

The species entered for test [4] is Rattus norvegicus. As to the kind of experiment: Michaelis-Menten constant for 7-ethoxycoumarin deethylation in rat liver microsomes exposed to 3-methylcholanthrene at a concentration of 50 uM. The settings on record: Microsome. Put shortly: (§3)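 Liver microsomes from male Sprague-Dawley rats given 3MC or βNF ip (50 mg/kg/day, corn oil, 3 days), harvested day 4. NADPH-regenerating system in 0.1 M Tris-HCl pH 7.4. Substrate 2.5-300 μM final. Inhibitor added from methanol stock. Reaction started with 0.375-0.56 mg microsomal protein, run 4 min at 37 °C, stopped with TCA. 7-Hydroxycoumarin fluorescence read at pH 10.3. At least four assays per substrate concentration. KM and Vmax by direct linear method, with distribution-free 95% confidence limits.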

Test [5] is filed under the species Rattus norvegicus. Nature of the test: Michaelis-Menten constant for 7-ethoxycoumarin deethylation in rat liver microsomes exposed to beta-naphthoflavone at 5 uM. The settings on record: Microsome. Put shortly: as §3
A short description of test [6]: Compound was evaluated for inhibition constant, in liver microsomes from 3-methylcholanthrene-exposed rats. The arrangement: species or system Rattus norvegicus, Microsome.
Test [7] is filed under the species Rattus norvegicus. Nature of the test: Vmax determined by 7-ethoxycoumarin deethylation in the presence by liver microsomes from rats exposed to 3-methylcholanthrene at concentration of 10 nM. The settings on record: Microsome.
The species entered for test [8] is Rattus norvegicus. As to the kind of experiment: Maximum rate constant for 7-ethoxycoumarin deethylation in rat liver microsomes exposed to beta-naphthoflavone at 5 uM. The settings on record: Microsome. Put shortly:
as §3

Test [9] is filed under the species Rattus norvegicus. Nature of the test: Maximum rate constant for 7-ethoxycoumarin deethylation in rat liver microsomes exposed to beta-naphthoflavone at 50 uM. The settings on record: Microsome. Put shortly:
as §3

For test [10], the species on record is Rattus norvegicus. Nature of the test: Michaelis-Menten constant for 7-ethoxycoumarin deethylation in rat liver microsomes exposed to 3-methylcholanthrene at a concentration of 10 nM. The settings on record: Microsome.
The species named for test [11] is Rattus norvegicus. As to the kind of experiment: Maximum rate constant for 7-ethoxycoumarin deethylation in rat liver microsomes exposed to 3-methylcholanthrene at concentration of 25 nM. The note with it: Microsome.
The species entered for test [12] is Rattus norvegicus. Nature of the test: Michaelis-Menten constant for 7-ethoxycoumarin deethylation in rat liver microsomes exposed to beta-naphthoflavone at 27.5 uM. The note with it: Microsome. A digest of the protocol: as §3
Test [13] can be described thus: Compound was evaluated for inhibition constant, in liver microsomes from beta-naphthoflavone-exposed rats. The arrangement: species or system Rattus norvegicus, Microsome.
The species named for test [14] is Rattus norvegicus. As to the kind of experiment: Maximum rate constant for 7-ethoxycoumarin deethylation in rat liver microsomes exposed to 3-methylcholanthrene at concentration of 50 nM. The note with it: Microsome.
The species named for test [15] is Rattus norvegicus. As to the kind of experiment: Michaelis-Menten constant for 7-ethoxycoumarin deethylation in rat liver microsomes exposed to 3-methylcholanthrene at a concentration of 25 uM. The settings on record: Microsome. Put shortly:
as §3

Test [16] is filed under the species Rattus norvegicus. Nature of the test: Maximum rate constant for 7-ethoxycoumarin deethylation in rat liver microsomes exposed to beta-naphthoflavone at concentration of 27.5 uM. The note with it: Microsome. A digest of the protocol: as §3
The species named for test [17] is Rattus norvegicus. As to the kind of experiment: Maximum rate constant for 7-ethoxycoumarin deethylation in rat liver microsomes exposed to beta-naphthoflavone at 1000 nM. The settings on record: Microsome.
Test [18] is filed under the species Rattus norvegicus. As to the kind of experiment: Michaelis-Menten constant for 7-ethoxycoumarin deethylation in rat liver microsomes exposed to 3-methylcholanthrene at concentration of 50 nM. The note with it: Microsome.
For test [19], the species on record is Rattus norvegicus. Nature of the test: Michaelis-Menten constant for 7-ethoxycoumarin deethylation in rat liver microsomes exposed to 3-methylcholanthrene at concentration of 25 nM. The note with it: Microsome.
The species entered for test [20] is Rattus norvegicus. As to the kind of experiment: Michaelis-Menten constant for 7-ethoxycoumarin deethylation in rat liver microsomes exposed to beta-naphthoflavone at 500 uM. The settings on record: Microsome. Put shortly: as §2
The species named for test [21] is Rattus norvegicus. As to the kind of experiment: Michaelis-Menten constant for 7-ethoxycoumarin deethylation in rat liver microsomes exposed to beta-naphthoflavone at 1500 nM. The note with it: Microsome.
The species named for test [22] is Rattus norvegicus. Nature of the test: Maximum rate constant for 7-ethoxycoumarin deethylation in rat liver microsomes exposed to beta-naphthoflavone at 1500 uM. The settings on record: Microsome. A digest of the protocol:
as §3

The species entered for test [23] is Rattus norvegicus. As to the kind of experiment: Michaelis-Menten constant for 7-ethoxycoumarin deethylation in rat liver microsomes exposed to 3-methylcholanthrene at concentration of 75 nM. The settings on record: Microsome.
The species entered for test [24] is Rattus norvegicus. As to the kind of experiment: Maximum rate constant for 7-ethoxycoumarin deethylation in rat liver microsomes exposed to 3-methylcholanthrene at concentration of 75 nM. The note with it: Microsome.
The species named for test [25] is Rattus norvegicus. Nature of the test: Michaelis-Menten constant for 7-ethoxycoumarin deethylation in rat liver microsomes exposed to beta-naphthoflavone at 1000 nM. The settings on record: Microsome.
For test [26], the species on record is Rattus norvegicus. Nature of the test: Maximum rate constant for 7-ethoxycoumarin deethylation in rat liver microsomes exposed to beta-naphthoflavone at 500 uM. The settings on record: Microsome. A digest of the protocol: as §3
Test [27] is filed under the species Rattus norvegicus. Nature of the test: Maximum rate constant for 7-ethoxycoumarin deethylation in rat liver microsomes exposed to 3-methylcholanthrene at concentration of 100 nM. The note with it: Microsome.
Test [28] is filed under the species Rattus norvegicus. As to the kind of experiment: Maximum rate constant for 7-ethoxycoumarin deethylation in rat liver microsomes exposed to beta-naphthoflavone at concentration of 1500 uM. The settings on record: Microsome. Put shortly:
as §3

For test [29], the species on record is Rattus norvegicus. As to the kind of experiment: Compound was evaluated for alpha -rate constant, in liver microsomes from beta-naphthoflavone-exposed rats; competitive inhibition. The settings on record: Microsome. Put shortly: as §1
The species entered for test [30] is Rattus norvegicus. As to the kind of experiment: Michaelis-Menten constant for 7-ethoxycoumarin deethylation in rat liver microsomes exposed to 3-methylcholanthrene at concentration of 100 uM. The settings on record: Microsome. Put shortly:
as §3

The species entered for test [31] is Rattus norvegicus. As to the kind of experiment: Maximum rate constant for 7-ethoxycoumarin deethylation in rat liver microsomes exposed to beta-naphthoflavone at concentration of 500 uM. The settings on record: Microsome. Put shortly: as §3
The species named for test [32] is Rattus norvegicus. Nature of the test: Maximum rate constant for 7-ethoxycoumarin deethylation in rat liver microsomes exposed to 3-methylcholanthrene at concentration of 200 uM. The note with it: Microsome, 225 nM, in the assay text read “225 nM” for “200 uM”. A digest of the protocol:
as §3

For test [33], the species on record is Rattus norvegicus. As to the kind of experiment: Maximum rate constant for 7-ethoxycoumarin deethylation in rat liver microsomes exposed to beta-naphthoflavone at concentration of 1000 uM. The note with it: Microsome. A digest of the protocol:
as §3

Test [34] is filed under the species Rattus norvegicus. Nature of the test: Michaelis-Menten constant for 7-ethoxycoumarin deethylation in rat liver microsomes exposed to exposed to 3-methylcholanthrene at concentration. The note with it: Microsome.

As for `c1ccc(-c2c[nH]cn2)cc1`, the Alpha Ki in the test listed under Rattus norvegicus [1] turned out to be 75000 nM; in the test listed under Rattus norvegicus [2] it was 64000 nM.
Regarding `O=c1cc(-c2ccccc2)oc2c1ccc1ccccc12` [ALPHA-NAPHTHOFLAVONE], the Km in the test listed under Rattus norvegicus [3] was found to be 25.7 µM; in the test listed under Rattus norvegicus [4], 23.4 µM; in the test listed under Rattus norvegicus [5], 18.5 µM; in the test listed under Rattus norvegicus [10], 19.6 µM; in the test listed under Rattus norvegicus [12], 17 µM; in the test listed under Rattus norvegicus [15], 17.3 µM. In addition, the Ki in test [6] came to 17 nM; in [13], 24 nM. Besides, the Vmax (pM min-1 mg-1) in the test filed under Rattus norvegicus [7] worked out at 137; in the test listed under Rattus norvegicus [8], 1220; in the test filed under Rattus norvegicus [9] it was 665; in the test listed under Rattus norvegicus [11] it was 108; in the test filed under Rattus norvegicus [14] it was 69; in the test listed under Rattus norvegicus [16] it was 904. Besides, the Alpha Ki in the test listed under Rattus norvegicus [1] was found to be 48 nM; in the test filed under Rattus norvegicus [2], 33 nM.
As to `O=c1cc(-c2ccccc2)oc2ccc3ccccc3c12` [BETA-NAPHTHOFLAVONE], the Vmax (pM min-1 mg-1) in the test filed under Rattus norvegicus [17] turned out to be 1100; in the test listed under Rattus norvegicus [11], 159; in the test filed under Rattus norvegicus [22], 1000; in the test listed under Rattus norvegicus [24] it was 134; in the test filed under Rattus norvegicus [14], 143; in the test listed under Rattus norvegicus [26] it was 1200. The Km in the test listed under Rattus norvegicus [18] came out at 26.6 µM; in the test filed under Rattus norvegicus [19] it was 19.2 µM; in the test listed under Rattus norvegicus [20] it was 33.9 µM; in the test filed under Rattus norvegicus [21], 93.2 µM; in the test listed under Rattus norvegicus [23], 39.7 µM; in the test filed under Rattus norvegicus [25] it was 60 µM. Also, the Ki in [6] came out at 26 nM; in test [13], 130 nM. Besides, the Alpha Ki came out at 4000 nM in the test filed under Rattus norvegicus [1] and 280 nM in the test listed under Rattus norvegicus [2].
Turning to `O=c1cc(-c2ccccc2)oc2ccccc12` [FLAVONE], the Vmax (pM min-1 mg-1) in the test listed under Rattus norvegicus [27] was found to be 149; in the test listed under Rattus norvegicus [28] it was 1330; in the test listed under Rattus norvegicus [31] it was 1340; in the test filed under Rattus norvegicus [14], 153; in the test listed under Rattus norvegicus [32], 120; in the test filed under Rattus norvegicus [33] it was 1370. Besides, the Km is 22.3 µM in the test filed under Rattus norvegicus [18]; 50.3 µM in the test filed under Rattus norvegicus [20]; 136 µM in the test listed under Rattus norvegicus [21]; 35.8 µM in the test filed under Rattus norvegicus [30]; 62.6 µM in the test listed under Rattus norvegicus [34]; 115 µM in the test filed under Rattus norvegicus [25]. The values for the Ki in test [6] and in test [13] were 33 nM and 190 nM, respectively. In addition, the “Alpha Ki” value in the test filed under Rattus norvegicus [29] was “Competitive inhibition”; in the test filed under Rattus norvegicus [2], 570 nM.

One may read the Km as the concentration of substrate that gives half-maximal velocity. Usually Ki stands for a dissociation constant, usually derived from enzyme kinetics or from competition with a known ligand. Low values mean tighter binding, high ones weaker binding.
